Laboratory results as given in ChEMBL document CHEMBL1138485, “Discovery of inducible nitric oxide synthase (iNOS) inhibitor development candidate KD7332, part 1: Identification of a novel, potent, and selective series of quinolinone iNOS dimerization inhibitors that are orally active in rodent pain models” (J Med Chem, 2009).
pEC50: −log10 of the molar value.

How the values were obtained:
Type in all cases: cell-based
[1] = target: Nitric oxide synthase, inducible (Homo sapiens, UniProt P35228); assay: Inhibition of human iNOS expressed in HEK293 cells assessed as NO production by transient transfection assay
Sequence of Nitric oxide synthase, inducible (P35228 whole entry): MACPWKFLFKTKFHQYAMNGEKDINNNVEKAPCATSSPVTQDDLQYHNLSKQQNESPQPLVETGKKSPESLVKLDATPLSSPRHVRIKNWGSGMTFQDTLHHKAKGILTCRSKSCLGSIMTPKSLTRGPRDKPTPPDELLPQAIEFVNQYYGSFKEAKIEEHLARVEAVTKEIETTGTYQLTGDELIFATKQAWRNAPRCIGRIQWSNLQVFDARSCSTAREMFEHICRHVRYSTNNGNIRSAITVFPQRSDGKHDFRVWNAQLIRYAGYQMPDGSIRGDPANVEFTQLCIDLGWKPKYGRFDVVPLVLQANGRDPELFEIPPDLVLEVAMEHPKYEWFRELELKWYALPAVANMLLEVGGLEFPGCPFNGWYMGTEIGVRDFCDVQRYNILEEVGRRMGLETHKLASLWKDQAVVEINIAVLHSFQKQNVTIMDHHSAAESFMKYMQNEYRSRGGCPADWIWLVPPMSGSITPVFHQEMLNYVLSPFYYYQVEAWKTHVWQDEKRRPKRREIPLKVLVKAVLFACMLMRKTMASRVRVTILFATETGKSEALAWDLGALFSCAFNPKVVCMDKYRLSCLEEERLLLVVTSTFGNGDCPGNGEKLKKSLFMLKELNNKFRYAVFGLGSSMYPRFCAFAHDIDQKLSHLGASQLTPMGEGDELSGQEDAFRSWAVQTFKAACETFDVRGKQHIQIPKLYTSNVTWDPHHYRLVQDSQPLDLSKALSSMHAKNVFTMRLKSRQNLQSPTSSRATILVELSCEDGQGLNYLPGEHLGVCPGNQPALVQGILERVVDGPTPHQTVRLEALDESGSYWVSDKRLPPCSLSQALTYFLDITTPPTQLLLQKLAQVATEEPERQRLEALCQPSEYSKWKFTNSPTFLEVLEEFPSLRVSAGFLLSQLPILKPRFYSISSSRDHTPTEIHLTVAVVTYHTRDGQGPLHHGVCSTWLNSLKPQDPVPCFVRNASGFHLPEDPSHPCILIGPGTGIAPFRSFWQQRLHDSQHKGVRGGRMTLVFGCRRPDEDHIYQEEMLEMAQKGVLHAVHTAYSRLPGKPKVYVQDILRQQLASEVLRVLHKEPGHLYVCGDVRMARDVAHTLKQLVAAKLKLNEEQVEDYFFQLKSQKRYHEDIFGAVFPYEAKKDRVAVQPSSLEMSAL
In short: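 HEK293 cells grown to ~70% confluence in DMEM/10% FBS with pen/strep. Cells transiently transfected with 10 µg human or murine iNOS plasmid (Fugene 6), 4 h at 37 °C, 10% CO2. Trypsinized, plated at 5 × 10⁵ cells/mL and dosed at once; 1400W 100 µM final as positive control. After 18 h, NO read as DAN fluorescence (10 µg/mL, 20 min RT, then NaOH). EC50 from 3 runs, 10-point curves, n = 8/point.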

[2] = target: T1, Nitric oxide synthase 3 (Homo sapiens) (UniProt P29474); assay: Inhibition of human eNOS expressed in HEK293 cells assessed as NO production at 100 uM by transient transfection assay relative to BBS-4
T1 sequence (whole entry): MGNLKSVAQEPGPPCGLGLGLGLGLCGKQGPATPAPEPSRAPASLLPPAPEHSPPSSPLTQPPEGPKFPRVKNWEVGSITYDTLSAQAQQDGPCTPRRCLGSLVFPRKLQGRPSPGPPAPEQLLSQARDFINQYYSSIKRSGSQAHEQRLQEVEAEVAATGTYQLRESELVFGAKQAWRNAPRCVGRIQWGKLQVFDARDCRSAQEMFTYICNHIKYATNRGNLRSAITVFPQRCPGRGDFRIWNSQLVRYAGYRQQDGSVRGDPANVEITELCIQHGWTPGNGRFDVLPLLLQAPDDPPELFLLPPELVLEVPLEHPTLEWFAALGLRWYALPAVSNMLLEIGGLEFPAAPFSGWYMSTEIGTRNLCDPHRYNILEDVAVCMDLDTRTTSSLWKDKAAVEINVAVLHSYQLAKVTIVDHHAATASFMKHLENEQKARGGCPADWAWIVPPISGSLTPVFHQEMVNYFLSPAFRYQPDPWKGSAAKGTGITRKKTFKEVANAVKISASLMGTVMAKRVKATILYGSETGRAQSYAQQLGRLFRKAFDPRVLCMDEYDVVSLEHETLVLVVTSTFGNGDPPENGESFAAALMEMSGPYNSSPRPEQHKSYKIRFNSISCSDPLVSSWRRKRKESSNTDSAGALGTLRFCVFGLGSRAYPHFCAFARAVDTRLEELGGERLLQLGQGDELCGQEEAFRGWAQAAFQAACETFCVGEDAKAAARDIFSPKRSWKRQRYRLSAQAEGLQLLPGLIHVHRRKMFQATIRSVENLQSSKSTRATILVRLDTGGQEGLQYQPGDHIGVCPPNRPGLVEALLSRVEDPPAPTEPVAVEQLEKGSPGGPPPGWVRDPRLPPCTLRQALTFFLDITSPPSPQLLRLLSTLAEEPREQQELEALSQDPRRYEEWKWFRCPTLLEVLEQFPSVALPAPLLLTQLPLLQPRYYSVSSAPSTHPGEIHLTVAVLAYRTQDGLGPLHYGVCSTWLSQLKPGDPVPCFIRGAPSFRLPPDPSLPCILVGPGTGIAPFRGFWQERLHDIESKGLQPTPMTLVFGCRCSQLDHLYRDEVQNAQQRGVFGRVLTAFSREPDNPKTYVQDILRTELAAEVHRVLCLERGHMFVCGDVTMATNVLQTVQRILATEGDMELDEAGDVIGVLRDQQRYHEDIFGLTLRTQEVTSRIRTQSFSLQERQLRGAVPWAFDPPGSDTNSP
In short: (§1)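 HEK293 cells transiently transfected with human eNOS (15 µg plasmid) or nNOS (10 µg plasmid), Fugene 6 at 3:1 µL:µg, 4 h at 37 °C, 10% CO2. Plated at 5 × 10⁵ cells/mL with compound; SEITU 100 µM final as positive control. After 24 h, activated with A23187 (83 nM final, eNOS) or ionomycin (30 µM final, nNOS). After 18 h more, NO read by DAN fluorescence. Inhibition is relative to the maximal inhibition by the control dimerization inhibitor. 3 runs, 10-point curves, n = 3/point.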

Nitric oxide synthase 1 [3] = target: T2, Nitric oxide synthase 1 (Homo sapiens, UniProt P29475); assay: Inhibition of human nNOS expressed in HEK293 cells assessed as NO production by transient transfection assay
T2 sequence (P29475 whole entry): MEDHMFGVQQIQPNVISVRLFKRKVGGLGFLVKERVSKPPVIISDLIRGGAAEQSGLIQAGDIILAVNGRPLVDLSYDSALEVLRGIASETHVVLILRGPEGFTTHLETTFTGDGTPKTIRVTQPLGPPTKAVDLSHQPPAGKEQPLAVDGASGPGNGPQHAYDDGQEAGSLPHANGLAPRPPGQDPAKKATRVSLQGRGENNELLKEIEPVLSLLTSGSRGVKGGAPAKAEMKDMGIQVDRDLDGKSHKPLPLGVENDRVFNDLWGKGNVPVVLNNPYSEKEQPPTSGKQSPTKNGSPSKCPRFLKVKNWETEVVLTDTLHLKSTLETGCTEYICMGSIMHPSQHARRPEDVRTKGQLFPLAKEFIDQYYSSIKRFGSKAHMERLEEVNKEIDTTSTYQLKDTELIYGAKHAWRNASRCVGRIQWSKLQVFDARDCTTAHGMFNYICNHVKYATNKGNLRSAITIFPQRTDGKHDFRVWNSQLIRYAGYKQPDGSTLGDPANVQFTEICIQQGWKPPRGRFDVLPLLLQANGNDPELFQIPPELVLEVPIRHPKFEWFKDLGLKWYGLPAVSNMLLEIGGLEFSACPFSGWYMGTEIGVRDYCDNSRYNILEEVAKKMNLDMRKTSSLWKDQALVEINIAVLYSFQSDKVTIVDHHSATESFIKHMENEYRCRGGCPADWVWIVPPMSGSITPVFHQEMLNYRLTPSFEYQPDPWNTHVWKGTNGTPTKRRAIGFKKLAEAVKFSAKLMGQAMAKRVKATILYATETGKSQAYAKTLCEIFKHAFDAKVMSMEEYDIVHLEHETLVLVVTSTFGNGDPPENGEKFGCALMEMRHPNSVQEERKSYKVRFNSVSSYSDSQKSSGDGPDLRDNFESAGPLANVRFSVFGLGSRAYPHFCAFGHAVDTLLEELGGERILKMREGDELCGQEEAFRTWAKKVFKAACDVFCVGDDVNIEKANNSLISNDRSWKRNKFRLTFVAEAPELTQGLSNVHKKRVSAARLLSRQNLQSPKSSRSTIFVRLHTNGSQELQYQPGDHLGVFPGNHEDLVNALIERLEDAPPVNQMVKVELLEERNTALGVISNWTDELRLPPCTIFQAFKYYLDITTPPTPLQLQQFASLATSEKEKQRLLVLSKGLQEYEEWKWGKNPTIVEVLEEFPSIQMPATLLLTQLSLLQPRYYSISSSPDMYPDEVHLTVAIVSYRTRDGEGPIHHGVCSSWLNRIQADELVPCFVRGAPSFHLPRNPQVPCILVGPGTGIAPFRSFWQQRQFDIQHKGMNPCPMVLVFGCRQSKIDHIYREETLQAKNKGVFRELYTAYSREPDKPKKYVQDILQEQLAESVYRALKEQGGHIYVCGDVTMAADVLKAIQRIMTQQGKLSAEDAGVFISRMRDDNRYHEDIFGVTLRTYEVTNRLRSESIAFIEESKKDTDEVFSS

Nitric oxide synthase 3 = target: T3, Nitric oxide synthase 3 (Homo sapiens, UniProt P29474); assay: Inhibition of human eNOS expressed in HEK293 cells assessed as NO production by transient transfection assay
T3 sequence (P29474 whole entry): T1 sequence (whole entry)
In short: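 HEK293 cells grown to ~70% confluence in DMEM/10% FBS with pen/strep, transfected with 15 µg human eNOS plasmid plus Fugene 6 (3:1 µL:µg), 4 h at 37 °C, 10% CO2. Cells replated at 5 × 10⁵/mL, compound added at once, 24 h incubation, then A23187 (83 nM final). After 18 h, NO read by DAN fluorescence.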

Nitric oxide synthase 1 [4] = target: T2, Nitric oxide synthase 1; assay: Inhibition of human nNOS expressed in HEK293 cells assessed as NO production at 10 uM by transient transfection assay relative to BBS-4; in short: as §1

SMILES | pEC50 [1] | inhibition [2] [%] | pEC50 (Nitric oxide synthase 1 [3]) | pEC50 (Nitric oxide synthase 3) | inhibition (Nitric oxide synthase 1 [4]) [%]
COc1cccc(N(Cc2cc(=O)[nH]c3c(F)cccc23)C(=O)c2scnc2C)c1 | 6.00 | < 50 | < 5.00 | < 4.00 | < 50
Cc1ncsc1C(=O)N(Cc1cc(=O)[nH]c2ccccc12)c1ccccc1 | 6.30 | < 50 | < 5.00 | < 4.00 | < 50
Cc1ncsc1C(=O)N(Cc1cc(=O)[nH]c2c(F)cccc12)c1cccc(C#N)c1 | 7.25 | < 50 | 5.57 | < 4.00 | 2.7
Cc1cccnc1C(=O)N(Cc1cc(=O)[nH]c2c(F)cccc12)c1cccc(Cl)c1 | 6.38 | < 50 | 5.39 | < 4.00 | –
Cc1ncsc1C(=O)N(Cc1cc(=O)oc2c(F)c(F)ccc12)c1cccc(Cl)c1 | 6.08 | – | – | – | –
Cc1ncsc1C(=O)N(Cc1cc(=O)[nH]c2c(F)cccc12)c1ccccc1Cl | 4.89 | < 50 | < 5.00 | < 4.00 | < 50
Cc1ncsc1C(=O)N(Cc1cncc2c(F)cccc12)c1cccc(Cl)c1 | 6.12 | – | – | – | –
Cc1ncsc1C(=O)N(Cc1cncc2c(F)c(F)ccc12)c1cccc(Cl)c1 | 6.70 | – | < 5.00 | 4.43 | < 50
Cc1cnccc1C(=O)N(Cc1cc(=O)[nH]c2c(F)cccc12)c1cccc(Cl)c1 | 7.05 | – | 5.68 | 4.89 | –
Cc1ncsc1C(=O)N(Cc1cc(=O)[nH]c2c(Cl)cccc12)c1cccc(Cl)c1 | 5.89 | < 50 | < 5.00 | < 4.00 | < 50
Cc1ccncc1C(=O)N(Cc1cc(=O)[nH]c2c(F)cccc12)c1cccc(Cl)c1 | 7.31 | – | 5.66 | 4.39 | –
Cc1ncsc1C(=O)N(Cc1cc(=O)[nH]c2c(F)cccc12)c1ccccc1 | 6.70 | < 50 | < 5.00 | < 4.00 | < 50
O=C(C1CCCC1)N(Cc1cc(=O)[nH]c2c(F)cccc12)c1cccc(Cl)c1 | 6.11 | < 50 | 4.99 | < 4.00 | –
Cc1noc(C)c1C(=O)N(Cc1cc(=O)[nH]c2c(F)cccc12)c1cccc(Cl)c1 | 7.80 | – | 6.30 | 5.17 | –
Cc1ncsc1C(=O)N(Cc1cc(=O)[nH]c2c(F)cccc12)c1ccc(Cl)cc1 | 6.62 | < 50 | < 5.00 | < 4.00 | < 50
O=C(c1ccco1)N(Cc1cc(=O)[nH]c2ccccc12)c1ccccc1 | 5.89 | < 50 | < 5.00 | < 4.00 | < 50
O=C(c1cncs1)N(Cc1cc(=O)[nH]c2c(F)cccc12)c1cccc(Cl)c1 | 7.28 | < 50 | – | < 4.00 | –
Cc1ncsc1C(=O)N(Cc1cc(=O)[nH]c2c(F)cccc12)c1cccc(F)c1 | 7.21 | – | – | 4.82 | –
Cc1ncsc1C(=O)N(Cc1cc(=O)[nH]c2cccc(F)c12)c1cccc(Cl)c1 | 6.30 | < 50 | < 5.00 | < 4.00 | < 50
Cc1ncsc1C(=O)N(Cc1cc(=O)[nH]c2ccc(F)cc12)c1cccc(Cl)c1 | 6.52 | < 50 | < 5.00 | < 4.00 | < 50
Cc1ncsc1C(=O)N(Cc1cc(=O)[nH]c2cc(F)ccc12)c1cccc(Cl)c1 | 7.28 | – | 5.47 | 4.48 | –
Cc1ncsc1C(=O)N(Cc1cc(=O)oc2c(F)cccc12)c1cccc(Cl)c1 | 5.70 | – | – | – | –
Cc1ncsc1C(=O)N(Cc1cc(=O)[nH]c2c1CCCC2)c1cccc(Cl)c1 | 5.94 | – | – | – | –
Cc1ncccc1C(=O)N(Cc1cc(=O)[nH]c2c(F)cccc12)c1cccc(Cl)c1 | 6.46 | < 50 | 5.10 | < 4.00 | –
